Laboratory results from ChEMBL document CHEMBL2010670, “Discovery of a clinical stage multi-kinase inhibitor sodium (E)-2-{2-methoxy-5-[(2',4',6'-trimethoxystyrylsulfonyl)methyl]phenylamino}acetate (ON 01910.Na): synthesis, structure-activity relationship, and biological activity” (J Med Chem, 2011).

How the values were obtained:
Format in all cases: functional, cell-based
K562 = assay: Cytotoxicity against human K562 cells after 96 hrs by trypan blue exclusion assay; conditions: Homo sapiens, K562, 96 h
In short: (§1)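 Cells grown in DMEM or RPMI with 10% FBS and penicillin-streptomycin, seeded at 1.0 × 10⁵ cells/mL/well in 6-well dishes. Compound added at a range of concentrations 24 h after seeding. Viable cells counted by trypan blue exclusion from duplicate wells after 96 h of exposure; dose-response end point.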

DU-145 = assay: Cytotoxicity against human DU145 cells after 96 hrs by trypan blue exclusion assay; conditions: Homo sapiens, DU-145, 96 h; in short: as §1
[1] = Cytotoxicity against human MES-SA cells assessed as cell viability after 96 hrs by trypan blue exclusion; in short: as §1
[2] = Cytotoxicity against multidrug-resistant human MES-SA/Dx5 cells assessed as cell viability after 96 hrs by trypan blue exclusion; conditions: MES-SA/Dx5, 96 h
In short: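 Cells grown in DMEM or RPMI with 10% FBS and 1 unit/mL penicillin-streptomycin, seeded at 1.0 × 10⁵ cells/mL/well in 6-well dishes; compound added 24 h later at various concentrations. After 96 h of treatment, viable cells counted by trypan blue exclusion in duplicate wells; dose-response end point.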

Row | Compound | IC50 (K562) | IC50 (DU-145) | IC50 [1] | IC50 [2]
1 | COc1cc(OC)c(/C=C/[S+]([O-])Cc2ccc(OC)c(N)c2)c(OC)c1 (centres undefined) | 20 nM | 40 nM | – | –
2 | COc1cc(OC)c(/C=C/S(=O)(=O)Cc2cc(N)ccc2OC)c(OC)c1 | 7500 nM | 7500 nM | – | –
3 | CC(=O)O[C@H]1C(=O)[C@@]2(C)[C@H]([C@H](OC(=O)c3ccccc3)[C@]3(O)C[C@H](OC(=O)[C@H](O)[C@@H](NC(=O)c4ccccc4)c4ccccc4)C(C)=C1C3(C)C)[C@]1(OC(C)=O)CO[C@@H]1C[C@@H]2O [PACLITAXEL] | – | – | 4 nM | 750 nM
4 | COc1ccc(/C=C/S(=O)(=O)Cc2ccc(OC)c([N+](=O)[O-])c2)cc1 | 25000 nM | 25000 nM | – | –
5 | COc1cc(OC)c(/C=C/S(=O)(=O)Cc2ccc(OC)c(N[C@@H](C)C(=O)O)c2)c(OC)c1 | 15 nM | 25 nM | – | –
6 | COC(=O)C(Nc1cc(CS(=O)(=O)/C=C/c2c(OC)cc(OC)cc2OC)ccc1OC)c1ccc(Cl)cc1 (centres undefined) | 200 nM | 400 nM | – | –
7 | COc1ccc(CS(=O)(=O)/C=C/c2c(OC)cc(OCCCC(=O)O)cc2OC)cc1N | 20000 nM | 25000 nM | – | –
8 | COc1cc(OC)c(/C=C/S(=O)(=O)Cc2ccc(OC)c(NC(C)(C)C(=O)O)c2)c(OC)c1 | 7.5 nM | 150 nM | – | –
9 | COc1ccc(CS(=O)(=O)/C=C/c2c(OC)cccc2OC)c(N)c1 | 750 nM | 750 nM | – | –
10 | COc1cc(OC)c(/C=C/S(=O)(=O)Cc2ccc(OC)c(NC(C(=O)O)c3ccc(Br)cc3)c2)c(OC)c1 (centres undefined) | 200 nM | 300 nM | – | –
11 | COc1ccc(OC)c(/C=C/S(=O)(=O)Cc2ccc(OC)c(N)c2)c1 | 750 nM | 750 nM | – | –
12 | COc1ccc(CS(=O)(=O)/C=C/c2ccccc2OC)cc1N | 7500 nM | 7500 nM | – | –
13 | COc1cc(OC)c(/C=C/S(=O)(=O)Cc2ccc(OC)c(NC(F)(F)C(=O)O)c2)c(OC)c1 | 150 nM | 150 nM | – | –
14 | COc1ccc(CS(=O)(=O)/C=C/c2c(OC)cccc2OC)cc1[N+](=O)[O-] | 20000 nM | 20000 nM | – | –
15 | COc1cc(OC)c(/C=C/SCc2ccc(OC)c([N+](=O)[O-])c2)c(OC)c1 | 5000 nM | 5000 nM | – | –
16 | COc1ccccc1/C=C/S(=O)(=O)Cc1ccc(OC)c([N+](=O)[O-])c1 | 20000 nM | 20000 nM | – | –
17 | COc1ccc(/C=C/S(=O)(=O)Cc2ccc(OC)c(N)c2)c(OC)c1 | 500 nM | 500 nM | – | –
18 | COc1cc(OC)c(/C=C/[S+]([O-])Cc2ccc(OC)c([N+](=O)[O-])c2)c(OC)c1 (centres undefined) | 15000 nM | 15000 nM | – | –
19 | COc1cc(OC)c(/C=C/S(=O)(=O)Cc2ccc(F)c(N)c2)c(OC)c1 | 2500 nM | 2500 nM | – | –

Row | Compound | IC50 (K562) | IC50 (DU-145) | IC50 [1] | IC50 [2]
20 | COc1ccc(CS(=O)(=O)/C=C/c2c(OC)cc(O)cc2OC)cc1N | 300 nM | 200 nM | – | –
21 | COC(=O)C(Nc1cc(CS(=O)(=O)/C=C/c2c(OC)cc(OC)cc2OC)ccc1OC)c1ccc(F)cc1 (centres undefined) | 800 nM | 300 nM | – | –
22 | COc1cc(OC)c(/C=C/SCc2ccc(OC)c(N)c2)c(OC)c1 | 30 nM | 50 nM | – | –
23 | COc1ccc(CS(=O)(=O)/C=C/c2c(F)cc(F)cc2F)cc1N | 800 nM | 2000 nM | – | –
24 | COc1cc(OC)c(/C=C/S(=O)(=O)Cc2ccc(OC)c([N+](=O)[O-])c2)c(OC)c1 | 2500 nM | 2500 nM | – | –
25 | COC(=O)C(Nc1cc(CS(=O)(=O)/C=C/c2c(OC)cc(OC)cc2OC)ccc1OC)C(F)(F)F (centres undefined) | 250 nM | 250 nM | – | –
26 | COc1ccc(CS(=O)(=O)/C=C/c2c(OC)cccc2OC)cc1N | 50 nM | 50 nM | – | –
27 | COc1ccc(CS(=O)(=O)/C=C/c2c(OC)cc(OC)cc2OC)c(N)c1 | 25 nM | 25 nM | – | –
28 | COc1ccc(CS(=O)(=O)/C=C/c2cc(OC)c(OC)c(OC)c2)cc1N | 250 nM | 3000 nM | – | –
29 | COC(=O)[C@H](C)Nc1cc(CS(=O)(=O)/C=C/c2c(OC)cc(OC)cc2OC)ccc1OC | 200 nM | 750 nM | – | –
30 | COc1ccc(CS(=O)(=O)/C=C/c2cc(OC)c(OC)c(OC)c2)cc1NCC(=O)O | 3000 nM | 5000 nM | – | –
31 | COc1cc(OC)c(/C=C/S(=O)(=O)Cc2ccc(Br)c(N)c2)c(OC)c1 | 750 nM | 750 nM | – | –
32 | COc1cc(OC)c(/C=C/S(=O)(=O)Cc2ccc(Br)c([N+](=O)[O-])c2)c(OC)c1 | 25000 nM | 25000 nM | – | –
33 | COc1cc(OC)c(/C=C/S(=O)(=O)Cc2ccc(F)c([N+](=O)[O-])c2)c(OC)c1 | 25000 nM | 25000 nM | – | –
34 | COc1cc(OC)c(/C=C/S(=O)(=O)Cc2ccc(Cl)c(N)c2)c(OC)c1 | 10 nM | 10 nM | – | –
35 | COC(=O)CNc1cc(CS(=O)(=O)/C=C/c2cc(OC)c(OC)c(OC)c2)ccc1OC | 30000 nM | 75000 nM | – | –
36 | COC(=O)CNc1cc(CS(=O)(=O)/C=C/c2c(OC)cc(OC)cc2OC)ccc1OC | 100 nM | 100 nM | – | –
37 | COc1ccc(C(Nc2cc(CS(=O)(=O)/C=C/c3c(OC)cc(OC)cc3OC)ccc2OC)C(=O)O)cc1 (centres undefined) | 15 nM | 100 nM | – | –
38 | COC(=O)CCNc1cc(CS(=O)(=O)/C=C/c2c(OC)cc(OC)cc2OC)ccc1OC | 1000 nM | 1500 nM | – | –

Row | Compound | IC50 (K562) | IC50 (DU-145) | IC50 [1] | IC50 [2]
39 | COc1cc(OC)c(/C=C/S(=O)(=O)Cc2ccc(OC)c(NC(C(=O)O)c3ccc(F)cc3)c2)c(OC)c1 (centres undefined) | 80 nM | 150 nM | – | –
40 | COc1cc(OC)c(/C=C/S(=O)(=O)Cc2ccc(OC)c(NCCC(=O)O)c2)c(OC)c1 | 5000 nM | 5000 nM | – | –
41 | COc1ccc(CS(=O)(=O)/C=C/c2c(OC)cccc2OC)c([N+](=O)[O-])c1 | 50000 nM | 50000 nM | – | –
42 | COc1ccc(CS(=O)(=O)/C=C/c2c(OC)cc(O)cc2OC)cc1[N+](=O)[O-] | 5000 nM | 5000 nM | – | –
43 | COC(=O)C(Nc1cc(CS(=O)(=O)/C=C/c2c(OC)cc(OC)cc2OC)ccc1OC)c1ccc(OC)cc1 (centres undefined) | 150 nM | 250 nM | – | –
44 | COc1cc(OC)c(/C=C/S(=O)(=O)Cc2ccc(OC)cc2[N+](=O)[O-])c(OC)c1 | 20000 nM | 20000 nM | – | –
45 | COc1cc(OC)c(/C=C/S(=O)(=O)Cc2ccc(OC)c(NC(C(=O)O)c3ccccc3)c2)c(OC)c1 (centres undefined) | 15 nM | 20 nM | – | –
46 | COc1cc(OC)c(/C=C/S(=O)(=O)Cc2ccc(OC)c(NC(C(=O)O)c3ccc(Cl)cc3)c2)c(OC)c1 (centres undefined) | 250 nM | 400 nM | – | –
47 | COc1cc(OC)c(/C=C/S(=O)(=O)Cc2ccc(Cl)cc2N)c(OC)c1 | 2500 nM | 2500 nM | – | –
48 | COc1cc(OC)c(/C=C/S(=O)(=O)Cc2ccc(OC)c(NCC(=O)O)c2)c(OC)c1 [RIGOSERTIB] | 7.5 nM | 75 nM | – | –
49 | COC(=O)C(C)(C)Nc1cc(CS(=O)(=O)/C=C/c2c(OC)cc(OC)cc2OC)ccc1OC | 800 nM | 2500 nM | – | –
50 | COC(=O)C(Nc1cc(CS(=O)(=O)/C=C/c2c(OC)cc(OC)cc2OC)ccc1OC)c1ccc(Br)cc1 (centres undefined) | 200 nM | 300 nM | – | –
51 | COC(=O)C(F)(F)Nc1cc(CS(=O)(=O)/C=C/c2c(OC)cc(OC)cc2OC)ccc1OC | 250 nM | 250 nM | – | –
52 | COc1ccc(N)cc1CS(=O)(=O)/C=C/c1c(OC)cccc1OC | 25000 nM | 25000 nM | – | –
53 | COc1ccc(/C=C/S(=O)(=O)Cc2ccc(OC)c(N)c2)cc1 | 2500 nM | 2500 nM | – | –
54 | COc1ccc(CS(=O)(=O)/C=C/c2cc(OC)c(OC)cc2OC)cc1N | 250 nM | 250 nM | – | –
55 | COC(=O)C(Nc1cc(CS(=O)(=O)/C=C/c2c(OC)cc(OC)cc2OC)ccc1OC)c1ccccc1 (centres undefined) | 30 nM | 75 nM | – | –
56 | COc1cc(OC)c(/C=C/S(=O)(=O)Cc2ccc(OC)c(NC(C(=O)O)C(F)(F)F)c2)c(OC)c1 (centres undefined) | 75 nM | 20 nM | – | –
57 | COc1ccc(CS(=O)(=O)/C=C/c2cc(F)c(F)cc2F)cc1N | 15000 nM | 5000 nM | – | –
